{"data": "Assay results pooled from the literature", "read-out": "enzyme activity", "mode": "inhibitor", "CHEK2": "Serine/threonine-protein kinase Chk2 (CHEK2, Homo sapiens, UniProt O96017)", "CHEK2 R145W": "Serine/threonine-protein kinase Chk2 (CHEK2, Homo sapiens, UniProt O96017, R145W)", "note": "Compare with care: the assays were run in different laboratories."}
{"target": "CHEK2", "setting": "10 µM", "remaining activity [%]": 95.2, "SMILES": "Cc1sc(C(=O)NC2COC2)cc1-n1cc(NC(=O)Nc2c(F)cccc2Cl)cn1"}
{"target": "CHEK2", "setting": "10 µM", "remaining activity [%]": 101, "SMILES": "CCN(CC)c1ccc(C2=NNC(=O)CC2C)cc1[N+](=O)[O-] (centres unmarked)"}
{"target": "CHEK2", "setting": "10 µM", "remaining activity [%]": 53, "SMILES": "CC(C)(C)C(=O)c1sc(NC2CCCCC2)nc1N"}
{"target": "CHEK2 R145W", "assay": "radiometric", "setting": "1 µM", "remaining activity [%]": 79, "SMILES": "Cc1cnc(NC2CCOCC2)nc1-n1cnc(C(=O)NC(CN)c2cc(F)cc(Cl)c2)c1 (centres unmarked)"}
{"target": "CHEK2 R145W", "setting": "10 µM", "remaining activity [%]": 21, "SMILES": "CCCOc1ccc(OC)c(F)c1C(=O)c1ccc(C(=O)N[C@@H]2CNC[C@H]2NC(=O)c2ccc3[nH]ncc3c2)cc1"}
{"target": "CHEK2", "setting": "10 µM", "remaining activity [%]": 85, "SMILES": "Oc1cccc(-c2nc(N3CCOCC3)c3oc4ncccc4c3n2)c1"}
{"target": "Serine/threonine-protein kinase Chk2 (CHEK2, Homo sapiens, UniProt O96017, I157T)", "setting": "10 µM", "remaining activity [%]": 103, "SMILES": "Cc1ccc(NC(=O)c2ccc(C)c(C(F)(F)F)c2)cc1C#Cc1nn(C2CCC(O)CC2)c2ncnc(N)c12 (centres unmarked)"}
{"target": "CHEK2", "assay": "radiometric", "setting": "1 µM", "remaining activity [%]": 103, "SMILES": "CC(C)(C)c1nc(-c2cccc(NS(=O)(=O)c3c(F)cccc3F)c2F)c(-c2ccnc(N)n2)s1"}
{"target": "CHEK2", "assay": "radiometric", "setting": "1 µM", "remaining activity [%]": 81, "SMILES": "COc1cc(Nc2cnc(C#N)c(O[C@H](C)CN(C)C)n2)ncc1-c1cnn(C)c1"}
{"target": "CHEK2", "setting": "1 µM", "remaining activity [%]": 98, "SMILES": "COc1cc(Cl)c(C(=O)N[C@@H](CN[C@H]2CC[C@@H](N)CC2)Cc2ccc(C#N)cc2)cc1-c1ccc(CN[C@H](C)c2ccc(C)cc2)o1"}
{"target": "CHEK2", "setting": "5 µM", "remaining activity [%]": 91.5, "SMILES": "O=C(Nc1cnn(-c2csc(C(=O)NC3COC3)c2)c1)Nc1c(F)cccc1Cl"}
